Activity calls are given as the source filed them. No cut-off for these calls is given here.
Tested on: Mus musculus
Test: Compound was tested for antileukemic activity in P388 leukemia mice when administered a dose of 100 mg/kg/day; IA means inactive
Format: functional, organism-based
Procedure, shortened: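 BDF1 male mice, eight per group, implanted ip with 10⁶ P388 leukemia cells. Drug given ip in 0.5 mL saline. Schedules varied between groups; the 100 mg/kg/day regimen was dosed qd 1-9.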

## Nc1ncnc2c1ncn2[C@@H]1C[C@H](CO)[C@@H](O)[C@H]1O
  Activity: inactive

From ChEMBL document CHEMBL1122622, “Carbocyclic analogues of xylofuranosylpurine nucleosides. Synthesis and antitumor activity” (J Med Chem, 1984)
